Compounds with a hit are over-represented: about 2.3% of the library has one in this group of screens.
TRPC4 block = blocks the mouse TRPC4 cation channel; Q9QUQ5; HEK293 TRPC4beta/mu-opioid, DAMGO-evoked Fluo4 calcium flux; hits give low values; B-score at 10 µM; 0.39% of 300,000 active;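 active means B-score over 3 SD under the library average, no early fluorescence shift, positive overall ratio signal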
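Test system – stable TRPC4beta/mu-opioid receptor HEK293 cells · Probe or stimulus – DAMGO, a submaximal dose followed by a maximal one · Dosing – one concentration per compound · Signal – Fluo4 calcium fluorescence by kinetic imaging, 5 s 1 Hz baseline · Evaluation – per-well B score of integrated baseline-normalized Fluo4 ratio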
TRPC4 act = activators of mouse TRPC4 channel. Q9QUQ5. 0.49% of 310,000 active. AID 2237. B-score at 10 µM. HEK293 TRPC4beta/mu-opioid, Fluo4 calcium fluorescence; hits give high values;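 active means B-score above 5 SD of library B-scores, and initial fluorescence ratio not above library mean plus 5 SD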;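 further: positive B-score marks a calcium rise read as TRPC4 activation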
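Assay system: HEK293 cells stably co-expressing mouse TRPC4beta and mu-opioid receptor / Timing: Fluo4 dye loading 45 min at room temperature, 110 s recording / Signal: Fluo4 calcium-sensitive dye fluorescence, kinetic, 1 Hz baseline / Read-out: integrated baseline-normalised fluorescence ratio, converted to per-well B score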
TRPC6 inhibitor = mouse TRPC6 channel inhibition | Q61143 | AID 2553 | B-score at 10 µM | HEK293-TRPC6, membrane potential dye, ACh-evoked depolarization; hits give low values | 1.1% of 310,000 active;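 active means B-score under library mean minus 3 SD, initial fluorescence not abnormally high, positive integrated signal ratio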;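 further: B-score derived from integrated fluorescence ratio over the kinetic read; more negative B-score means stronger inhibition of depolarization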
Target sequence (Q61143 whole entry, looked up): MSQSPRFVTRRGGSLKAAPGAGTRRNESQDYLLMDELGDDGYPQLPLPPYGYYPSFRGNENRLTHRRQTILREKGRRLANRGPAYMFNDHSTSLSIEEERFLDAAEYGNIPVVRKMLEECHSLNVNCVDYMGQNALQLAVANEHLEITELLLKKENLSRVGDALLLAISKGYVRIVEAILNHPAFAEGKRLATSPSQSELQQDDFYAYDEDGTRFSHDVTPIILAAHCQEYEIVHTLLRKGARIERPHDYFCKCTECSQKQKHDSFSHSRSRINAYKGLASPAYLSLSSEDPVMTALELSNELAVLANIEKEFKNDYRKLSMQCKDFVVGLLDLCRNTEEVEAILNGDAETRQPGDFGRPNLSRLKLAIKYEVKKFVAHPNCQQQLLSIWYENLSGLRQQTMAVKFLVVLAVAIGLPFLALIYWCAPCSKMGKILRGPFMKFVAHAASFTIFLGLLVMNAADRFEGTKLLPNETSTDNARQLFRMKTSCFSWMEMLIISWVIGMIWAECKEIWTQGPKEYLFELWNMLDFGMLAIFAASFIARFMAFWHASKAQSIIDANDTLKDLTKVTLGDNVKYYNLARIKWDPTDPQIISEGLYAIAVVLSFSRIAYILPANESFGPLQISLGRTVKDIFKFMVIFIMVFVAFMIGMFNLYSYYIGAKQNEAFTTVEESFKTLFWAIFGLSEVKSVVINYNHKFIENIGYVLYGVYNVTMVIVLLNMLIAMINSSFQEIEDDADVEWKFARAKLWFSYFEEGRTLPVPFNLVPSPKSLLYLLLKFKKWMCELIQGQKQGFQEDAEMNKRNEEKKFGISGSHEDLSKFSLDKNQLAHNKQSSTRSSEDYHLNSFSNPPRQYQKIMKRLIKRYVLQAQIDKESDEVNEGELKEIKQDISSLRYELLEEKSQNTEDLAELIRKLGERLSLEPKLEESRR
TRPC4 potent = TRPC4 (mouse) allosteric potentiation. Q9QUQ5. HEK293 TRPC4beta/mu-opioid, DAMGO EC20, Fluo-4 Ca2+ flux; hits give high values. B-score at 10 µM. 0.42% of 310,000 active. AID 2227;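 active means B-score of calcium response area above 5 SD of library B-scores, with initial fluorescence ratio within 5 SD of library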
TRPC6 act = mouse TRPC6 channel activation; HEK293-TRPC6 membrane potential dye fluorescence; hits give high values; 0.13% of 310,000 active; B-score at 10 µM; Q61143;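 active means B-score of the integrated fluorescence ratio above library mean plus 3 SD, and starting fluorescence ratio within library mean plus 5 SD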;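 further: higher score means more depolarization so channel activation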
TRPC4 spec 2 = second selectivity test of TRPC6 inhibitors: effect on mouse TRPC4. shares compounds with TRPC6 inhibitor. HEK293 TRPC4/MOR, membrane potential dye fluorescence; channel activated by saturating DAMGO dose. inhibition, % at 10 µM. 42% of 920 active. AID 2776;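 active means compounds whose fluorescence signal differed from control wells by over 3 SD, either direction, in both duplicate plates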
TRPC4 spec = selectivity of TRPC6 inhibitors: effect on mouse TRPC4 | activity change, negative = inhibition, % at 10 µM | shares compounds with TRPC6 inhibitor | HEK293 TRPC4/mu-opioid, membrane potential fluorescence | 61% of 920 active;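 active means rise or fall in signal beyond 3 SD of buffer-only wells in both replicate plates, either sign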;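 further: integrated kinetic ratio of fluorescence range over baseline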
HEK293 MPD ctr 2-1 = second check of TRPC6 inhibitor effects in parental HEK293 cells. shares compounds with TRPC6 inhibitor. parental HEK293 membrane potential dye fluorescence; maximal acetylcholine challenge after compound addition. signal change vs control, % at 10 µM. 31% of 920 active. AID 2779;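 active means membrane potential signal moving either way by over 3 SD of the maximum-effect control, in both duplicate plates, meaning non-specific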
HEK293 MPD ctr-1 = parental HEK293 nonspecific activity of TRPC6 inhibitors | shares compounds with TRPC6 inhibitor | parental HEK293 membrane potential dye fluorescence | membrane potential signal change, % at 10 µM | 60% of 920 active;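 active means membrane potential signal shifting up or down by more than 3 SD of buffer-only wells, on both duplicate plates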
HEK293 MPD ctr-2 = checks TRPC6 modulator effects in parental HEK293 cells; shares compounds with TRPC6 inhibitor; membrane potential dye fluorescence; membrane potential signal change, % at 10 µM; 51% of 2,400 active; AID 488924;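 active means membrane potential signal moves up or down beyond 5 SD from buffer-only wells, on both duplicate plates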
HEK293 MPD ctr 2-2 = parental HEK293 nonspecific activity of TRPC6 modulators, second screen | inhibition, % at 10 µM | shares compounds with TRPC6 inhibitor | membrane potential dye fluorescence; after compound, maximal acetylcholine stimulation | 14% of 2,400 active | AID 488926;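 active means membrane potential signal drops by more than 5 SD from the mean control signal, in both duplicate plates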
TRPC4/MOR mod = tests whether TRPC6 modulators also affect mouse TRPC4. shares compounds with TRPC6 inhibitor. HEK293 TRPC4/mu-opioid, membrane potential fluorescence. percent change from control (negative = decrease, positive = increase), % at 10 µM. 69% of 2,400 active;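 active means membrane potential signal moved up or down beyond 5 SD of buffer control wells, in both duplicate plates, actives on both sides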
TRPC4 ctr inh 2 = second check of whether TRPC6 modulators also affect mouse TRPC4; shares compounds with TRPC6 inhibitor; HEK293 TRPC4/mu-opioid, membrane potential dye fluorescence; stimulated with maximal-effect DAMGO; inhibition, % at 10 µM; 55% of 2,400 active; AID 488928;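 active means drop in membrane potential signal beyond 5 SD of the control wells in both duplicate plates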;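 further: TRPC4 counter screen for TRPC6 hits run under conditions tuned for TRPC6 not TRPC4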
TRPC6 inh conf = confirmation of mouse TRPC6 inhibitors; 43% of 3,300 active; HEK293-TRPC6, membrane potential dye, ACh-evoked depolarization; inhibition, % at 10 µM; AID 488960; shares compounds with TRPC6 inhibitor;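 active means fluorescence ratio falls more than 5 SD below the full-stimulation control mean, in both duplicate runs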;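 further: integrated fluorescence ratio of peak minus minimum over baseline after agonist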
TRPC6 act conf = mouse TRPC6 activator confirmation; HEK293-TRPC6 membrane potential dye fluorescence, FDSS; shares compounds with TRPC6 inhibitor; AID 488961; activation, % at 10 µM; 11% of 2,800 active;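 active means ratio signal rise beyond 5 SD above unstimulated control wells' mean, seen in both duplicate runs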
Large screens that a line does not name were inactive (follow-up assays come after a bar, where shown).

Cc1ccc(Cn2c(=N)c(C(=O)NCC3CCCO3)cc3c(=O)n4cccc(C)c4nc32)cc1 (stereo not given)	none
CCOC(=O)C1(C)/C(=N/Nc2ccccc2OC)C(=O)C(=O)N1c1ccccc1 (stereo not given)	TRPC6 inhibitor -8.06 | HEK293 MPD ctr-2 -225.5% | HEK293 MPD ctr 2-2 inactive | TRPC4/MOR mod -40.0% | TRPC4 ctr inh 2 68.5% | TRPC6 inh conf 44.5% | TRPC6 act conf inactive
O=C(c1cccc(S(=O)(=O)Nc2ccccc2F)c1)N1CCN(c2ccccc2F)CC1	TRPC6 inhibitor -6.5 | HEK293 MPD ctr-2 inactive | HEK293 MPD ctr 2-2 inactive | TRPC4/MOR mod inactive | TRPC4 ctr inh 2 inactive | TRPC6 inh conf 64%
NS(=O)(=O)c1ccc(NC(=O)CCC(=O)c2ccc(Cl)s2)cc1	none
CCOC(=O)C1(Cc2cccc(OC)c2)CCN(Cc2ccc(OC)c(OC)c2)CC1	none
COc1ccc(NC(=S)NNc2ccc([N+](=O)[O-])cc2S(=O)(=O)Nc2ccc(C)cc2C)cc1	TRPC6 inhibitor -6.78 | TRPC4 spec 2 inactive | TRPC4 spec inactive | HEK293 MPD ctr 2-1 inactive | HEK293 MPD ctr-1 inactive | TRPC6 inh conf inactive | TRPC6 act conf inactive
O=C(CC(c1ccccc1)c1ccccc1O)N1CCCCC1 (stereo not given)	TRPC6 inhibitor -6.3 | HEK293 MPD ctr-2 inactive | HEK293 MPD ctr 2-2 inactive | TRPC4/MOR mod inactive | TRPC4 ctr inh 2 inactive | TRPC6 inh conf inactive
O=C(N/N=C/c1cccc([N+](=O)[O-])c1)c1cc[n+](CCO)cc1	TRPC6 inhibitor -5.67 | HEK293 MPD ctr-2 -88.0% | HEK293 MPD ctr 2-2 inactive | TRPC4/MOR mod -22.0% | TRPC4 ctr inh 2 inactive | TRPC6 inh conf inactive | TRPC6 act conf inactive
Cn1c(=O)n(Cc2ccc(F)cc2)c(=O)c2c1nc1n2CCCN1Cc1ccccc1	TRPC6 inhibitor -5.1 | HEK293 MPD ctr-2 inactive | HEK293 MPD ctr 2-2 inactive | TRPC4/MOR mod inactive | TRPC4 ctr inh 2 inactive | TRPC6 inh conf inactive | TRPC6 act conf inactive
N#CCCN(NC1=NS(=O)(=O)c2ccccc21)C(=O)c1ccccc1Br	none
Cc1ccc2nc3c(c(N)c2c1)CCN3C	TRPC4 block -7, TRPC6 inhibitor -7.1 | TRPC4 spec 2 51% | TRPC4 spec -27% | HEK293 MPD ctr 2-1 13% | HEK293 MPD ctr-1 -460% | TRPC6 inh conf 58% | TRPC6 act conf inactive
O=C(CN1CCCCC1)Nc1ccc(N2CCCCCC2)cc1	TRPC6 inhibitor -6.6 | HEK293 MPD ctr-2 inactive | HEK293 MPD ctr 2-2 inactive | TRPC4/MOR mod inactive | TRPC4 ctr inh 2 36% | TRPC6 inh conf 54% | TRPC6 act conf inactive
CC#CC(=O)NC1CCCN(C2Cc3ccccc3C2)C1 (stereo not given)	none
c1ccc(-c2csc3ncnc(NCCN4CCOCC4)c23)cc1	none
CCN1CCN(c2ccc(S(=O)(=O)N3CCCCC3)cc2NC(=O)c2ccc(OC(F)F)cc2)CC1	none
COc1ccc(N2CCc3c(C)nc4c(OC)cc(OC)cc4c32)c(OC)c1	none
CSc1ccc(C(=O)C2CCCN(Cc3ccc(N4CCNC4=O)cc3)C2)cc1 (stereo not given)	TRPC6 inhibitor -5.8 | HEK293 MPD ctr-2 inactive | HEK293 MPD ctr 2-2 inactive | TRPC4/MOR mod inactive | TRPC4 ctr inh 2 88% | TRPC6 inh conf 55% | TRPC6 act conf inactive
Cc1nc2ccccn2c1CN(C)C(=O)C1CCC(=O)N(CCc2cccc(F)c2)C1 (stereo not given)	none
Cc1csc2cc(-c3cccc([N+](=O)[O-])c3)c(-c3cccc([N+](=O)[O-])c3)c[n+]12	TRPC6 inhibitor -6.1 | HEK293 MPD ctr-2 -310% | HEK293 MPD ctr 2-2 66% | TRPC4/MOR mod -52% | TRPC4 ctr inh 2 55% | TRPC6 inh conf 69% | TRPC6 act conf inactive
Cc1ccc(OCC(=O)NNC(=O)c2cccnc2)cc1C	TRPC6 inhibitor -5.7 | HEK293 MPD ctr-2 inactive | HEK293 MPD ctr 2-2 inactive | TRPC4/MOR mod inactive | TRPC4 ctr inh 2 inactive | TRPC6 inh conf inactive | TRPC6 act conf inactive
O=C(NNC1=C(C(=O)C(F)(F)F)CCC1)c1ccccc1O	TRPC6 inhibitor -5.2 | HEK293 MPD ctr-2 inactive | HEK293 MPD ctr 2-2 inactive | TRPC4/MOR mod inactive | TRPC4 ctr inh 2 inactive | TRPC6 inh conf 38% | TRPC6 act conf inactive
COc1ccc(OC)c(Nc2c3ccccc3nc3ccccc23)c1	TRPC4 block -6, TRPC6 inhibitor -6 | HEK293 MPD ctr-2 -182% | HEK293 MPD ctr 2-2 inactive | TRPC4/MOR mod -30% | TRPC4 ctr inh 2 70% | TRPC6 inh conf 53% | TRPC6 act conf inactive
CCOC(=O)C1(CCOc2ccccc2)CCN(Cc2cnc(SC)nc2)CC1	none
O=C(CN1C2=NCCN2c2ccccc21)c1ccc(Br)cc1	TRPC6 inhibitor -5.3 | HEK293 MPD ctr-2 inactive | HEK293 MPD ctr 2-2 inactive | TRPC4/MOR mod inactive | TRPC4 ctr inh 2 72% | TRPC6 inh conf 38% | TRPC6 act conf inactive
COc1cc2c(cc1OC)C(c1ccc(-c3ccc(Cl)c(Cl)c3)o1)=NCC2	none
Cc1cc([N+](=O)[O-])ccc1NC(=O)CSc1nncn1-c1ccccn1	TRPC6 inhibitor -5.77 | HEK293 MPD ctr-2 inactive | HEK293 MPD ctr 2-2 inactive | TRPC4/MOR mod inactive | TRPC4 ctr inh 2 inactive | TRPC6 inh conf inactive | TRPC6 act conf inactive
CN(CC(=O)Nc1ccc(Cl)c(C(F)(F)F)c1)C(=O)Cc1c[nH]c2ccccc12	TRPC6 inhibitor -5.74 | HEK293 MPD ctr-2 inactive | HEK293 MPD ctr 2-2 inactive | TRPC4/MOR mod -11.0% | TRPC4 ctr inh 2 48.5% | TRPC6 inh conf 57.5% | TRPC6 act conf inactive
C/C(=N\NC(=O)c1ccccc1O)C1C(=O)c2ccccc2C1=O	TRPC6 inhibitor -5.47 | HEK293 MPD ctr-2 inactive | HEK293 MPD ctr 2-2 inactive | TRPC4/MOR mod -16.5% | TRPC4 ctr inh 2 inactive | TRPC6 inh conf inactive | TRPC6 act conf inactive

Bioassay records deposited in PubChem BioAssay by Johns Hopkins Ion Channel Center.
